Source: ChEMBL document CHEMBL5036356, “Spatial Distribution and Stability of Cholinesterase Inhibitory Protoberberine Alkaloids from Papaver setiferum” (J Nat Prod, 2022)

Experiments:
[1] = molecular target: Acetylcholinesterase (Homo sapiens, UniProt P22303); experiment: Inhibition of human recombinant AChE using acetylthiocholine chloride as substrate incubated for 5 mins by DTNB reagent based Ellman's method
In short: (§1)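 Enzyme stocks (commercial eel AChE, human recombinant AChE or horse serum BChE) at 0.0075 U/mL in 100 mM potassium phosphate, pH 7.4, added to start the reaction. Acetylthiocholine chloride 1 mM and DTNB 0.5 mM final. Compounds were taken from 5 mg/mL methanol stocks and serially diluted in buffer, with methanol blanks. Rate read at 405 nm, 25 °C, for 5 min. IC50 reported as mean ± SEM of at least three repeats.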

[2] = molecular target: Cholinesterase (Equus caballus, UniProt P81908); experiment: Inhibition of horse serum BChE incubated for 5 mins by DTNB reagent based Ellman's method
Chain of Cholinesterase (P81908 whole entry): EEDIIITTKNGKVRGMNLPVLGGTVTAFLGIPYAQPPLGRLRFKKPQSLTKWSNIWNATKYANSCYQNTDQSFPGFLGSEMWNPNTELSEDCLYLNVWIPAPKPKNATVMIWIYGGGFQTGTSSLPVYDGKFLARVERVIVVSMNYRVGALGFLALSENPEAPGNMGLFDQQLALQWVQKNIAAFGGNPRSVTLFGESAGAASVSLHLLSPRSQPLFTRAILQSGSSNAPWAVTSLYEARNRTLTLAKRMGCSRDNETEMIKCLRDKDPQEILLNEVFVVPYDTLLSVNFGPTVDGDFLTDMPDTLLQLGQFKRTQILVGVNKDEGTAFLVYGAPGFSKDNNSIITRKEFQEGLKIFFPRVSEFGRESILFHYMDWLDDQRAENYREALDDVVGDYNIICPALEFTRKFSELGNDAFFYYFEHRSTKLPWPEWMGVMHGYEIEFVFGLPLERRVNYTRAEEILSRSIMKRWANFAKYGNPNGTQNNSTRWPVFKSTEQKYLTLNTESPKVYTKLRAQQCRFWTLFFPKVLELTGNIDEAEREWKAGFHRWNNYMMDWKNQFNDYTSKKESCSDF
In short: as §1, with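 “blanks.” for “blanks. Rate read at 405 nm, 25 °C, for 5 min.”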

[3] = molecular target: Acetylcholinesterase (Electrophorus electricus, UniProt O42275); experiment: Inhibition of electrical eel AChE using acetylthiocholine chloride as substrate incubated for 5 mins by DTNB reagent based Ellman's method; in short: as §1
Chain of Acetylcholinesterase (Electrophorus electricus, UniProt O42275) (O42275 whole entry): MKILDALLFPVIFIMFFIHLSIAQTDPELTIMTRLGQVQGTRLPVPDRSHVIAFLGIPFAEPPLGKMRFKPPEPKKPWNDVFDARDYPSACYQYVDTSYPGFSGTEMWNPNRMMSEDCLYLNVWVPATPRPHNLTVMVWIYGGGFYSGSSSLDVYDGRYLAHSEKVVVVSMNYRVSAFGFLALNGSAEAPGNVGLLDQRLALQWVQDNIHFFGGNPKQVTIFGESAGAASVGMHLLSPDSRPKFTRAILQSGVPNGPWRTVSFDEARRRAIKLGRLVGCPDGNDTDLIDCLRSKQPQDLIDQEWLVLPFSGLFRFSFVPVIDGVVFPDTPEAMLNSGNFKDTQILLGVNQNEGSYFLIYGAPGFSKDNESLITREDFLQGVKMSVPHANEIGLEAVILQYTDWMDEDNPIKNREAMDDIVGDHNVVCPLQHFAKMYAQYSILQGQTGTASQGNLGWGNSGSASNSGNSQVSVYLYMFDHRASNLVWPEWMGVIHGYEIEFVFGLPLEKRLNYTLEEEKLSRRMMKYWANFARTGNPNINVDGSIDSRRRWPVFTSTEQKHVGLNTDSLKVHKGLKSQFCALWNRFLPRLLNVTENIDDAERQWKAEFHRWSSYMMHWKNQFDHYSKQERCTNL

Chain of Acetylcholinesterase (Homo sapiens, UniProt P22303) (P22303 whole entry): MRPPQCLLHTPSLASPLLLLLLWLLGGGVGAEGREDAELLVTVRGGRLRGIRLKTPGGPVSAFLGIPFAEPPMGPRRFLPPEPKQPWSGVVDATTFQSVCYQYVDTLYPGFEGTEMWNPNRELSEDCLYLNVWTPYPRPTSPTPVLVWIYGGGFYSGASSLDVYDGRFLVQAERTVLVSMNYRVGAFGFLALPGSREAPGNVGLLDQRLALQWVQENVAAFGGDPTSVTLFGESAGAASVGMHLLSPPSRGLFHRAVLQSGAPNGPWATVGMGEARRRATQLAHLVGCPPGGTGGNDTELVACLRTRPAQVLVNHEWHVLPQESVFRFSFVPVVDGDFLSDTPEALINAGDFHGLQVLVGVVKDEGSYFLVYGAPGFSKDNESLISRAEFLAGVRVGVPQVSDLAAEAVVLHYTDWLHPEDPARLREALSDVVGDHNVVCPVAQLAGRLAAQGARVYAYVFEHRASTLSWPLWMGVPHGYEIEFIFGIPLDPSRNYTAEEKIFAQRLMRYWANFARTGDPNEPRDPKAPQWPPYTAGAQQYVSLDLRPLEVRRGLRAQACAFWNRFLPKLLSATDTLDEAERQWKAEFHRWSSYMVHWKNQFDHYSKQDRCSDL

COc1cc2c(cc1O)[C@H](Cc1ccc(OC)c(OC)c1)[N+](C)(C)CC2
Not Active: IC50 [1] | Ki [1] | Ki [2] | IC50 [3] | Ki [3]

COC1=C[C@]23CCN(C)[C@H](Cc4ccc(OC)c(O)c42)C3=CC1=O [SALUTARIDINE]
Not Active: IC50 [1] | Ki [1] | Ki [2] | IC50 [3] | Ki [3]

COc1cc2c3c(c1O)-c1c(cccc1OC)C[C@@H]3N(C)CC2
Not Active: IC50 [1] | Ki [1]

O=[N+]([O-])CCc1ccc(O[C@@H]2O[C@H](CO[C@@H]3OC[C@@H](O)[C@H](O)[C@H]3O)[C@@H](O)[C@H](O)[C@H]2O)cc1
Not Active: IC50 [1] | Ki [1] | IC50 [2] | Ki [2] | IC50 [3] | Ki [3]

COc1cc2c3c(c1O)-c1c(cccc1OC)C[C@@H]3[N+](C)(C)CC2
Not Active: IC50 [1] | Ki [1] | IC50 [3] | Ki [3]

COc1cc(C[C@H]2c3cc(O)c(OC)cc3CC[N+]2(C)C)ccc1O
Not Active: IC50 [1] | Ki [1] | Ki [2] | IC50 [3] | Ki [3]
